Laboratory results: ChEMBL document CHEMBL1136094, “Novel, potent and selective cyclin D1/CDK4 inhibitors: indolo[6,7-a]pyrrolo[3,4-c]carbazoles” (Bioorg Med Chem Lett, 2003)

Assays:
[1] = target: Serine/threonine-protein kinase Chk1 (Homo sapiens) (UniProt O14757); assay: Inhibition of Serine/threonine-protein kinase Chk1 at 500 nM; set-up: scale not given: the % may be the effect or the level left
Summary of the method: (§1)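 Panel of 39 kinases, each tested at 100 and 500 nM inhibitor. […] Activity is expressed as % of control and is the mean of duplicate assays.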

[2] = target: Ribosomal protein S6 kinase (P70S6K) (Homo sapiens) (UniProt Q9UBS0+P23443); assay: Inhibition of Ribosomal protein S6 kinase (p70S6K) at 100 nM; type: protein-complex assay; set-up: scale not given: the % may be the effect or the level left; summary of the method: as §1
[3] = target: Mitogen-activated protein kinase 12 (Homo sapiens) (UniProt P53778); assay: Inhibition of Stress activated protein kinase 3 at 500 nM; set-up: scale not given: the % may be the effect or the level left; summary of the method: as §1
[4] = target: Tyrosine-protein kinase Lck (Homo sapiens) (UniProt P06239); assay: Inhibition of p56 Lck tyrosine kinase at 100 nM; set-up: scale not given: the % may be the effect or the level left; summary of the method: as §1
[5] = target: Mitogen-activated protein kinase 1 (Homo sapiens) (UniProt P28482); assay: Inhibition of Mitogen-activated protein kinase 2 at 500 nM; set-up: scale not given: the % may be the effect or the level left
Summary of the method: (§2)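 Panel profiling of isolated kinases with inhibitor at 100 nM and 500 nM. […] Remaining kinase activity is expressed as % of control and is the mean of duplicate assays.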

[6] = target: 3-phosphoinositide-dependent protein kinase 1 (Homo sapiens) (UniProt O15530); assay: Inhibition of PDK1 kinase at 100 nM; set-up: scale not given: the % may be the effect or the level left; summary of the method: as §2
[7] = target: 3-phosphoinositide-dependent protein kinase 1 (Homo sapiens) (UniProt O15530); assay: Inhibition of PDK1 kinase at 500 nM; set-up: scale not given: the % may be the effect or the level left; summary of the method: as §2
[8] = target: T1, CDK3/cyclin E (Homo sapiens) (UniProt P24864+O96020+Q00526); assay: Inhibition of Cyclin E-cyclin-dependent kinase 3 at 500 nM; type: protein-complex assay; set-up: scale not given: the % may be the effect or the level left; summary of the method: as §2
[9] = target: Mitogen-activated protein kinase 12 (Homo sapiens) (UniProt P53778); assay: Inhibition of Stress activated protein kinase 3 at 100 nM; set-up: scale not given: the % may be the effect or the level left; summary of the method: as §1
[10] = target: cAMP-dependent protein kinase (PKA) (Homo sapiens, UniProt P22694+P17612+P22612); assay: Inhibitory activity against Protein kinase A (Histone); type: protein assay
[11] = target: Inhibitor of nuclear factor kappa-B kinase subunit beta (Homo sapiens) (UniProt O14920); assay: Inhibition of I-kappa-B-kinase beta at 100 nM; set-up: scale not given: the % may be the effect or the level left; summary of the method: as §2
[12] = target: Proto-oncogene tyrosine-protein kinase Src (Homo sapiens) (UniProt P12931); assay: Inhibition of c-Src protein tyrosine kinase at 100 nM; set-up: scale not given: the % may be the effect or the level left; summary of the method: as §1
[13] = Inhibition of AMP-activated Protein Kinase at 500 nM; set-up: scale not given: the % may be the effect or the level left; summary of the method: as §2
[14] = target: Tyrosine-protein kinase SYK (Homo sapiens) (UniProt P43405); assay: Inhibition of Syk protein tyrosine kinase at 500 nM; set-up: scale not given: the % may be the effect or the level left; summary of the method: as §1
[15] = target: Tyrosine-protein kinase Fyn (Homo sapiens) (UniProt P06241); assay: Inhibition of Fyn protein kinase at 100 nM; set-up: scale not given: the % may be the effect or the level left; summary of the method: as §2
[16] = target: Protein kinase C gamma type (Homo sapiens) (UniProt P05129); assay: Inhibition of Protein kinase C gamma at 500 nM; set-up: scale not given: the % may be the effect or the level left; summary of the method: as §1
[17] = target: Proto-oncogene tyrosine-protein kinase Src (Homo sapiens) (UniProt P12931); assay: Inhibition of c-Src protein tyrosine kinase at 500 nM; set-up: scale not given: the % may be the effect or the level left; summary of the method: as §1
[18] = target: Ribosomal protein S6 kinase alpha-5 (Homo sapiens) (UniProt O75582); assay: Inhibition of MSK-1 kinase at 100 nM; set-up: scale not given: the % may be the effect or the level left; summary of the method: as §2
[19] = target: Calcium/calmodulin-dependent protein kinase type IV (Homo sapiens) (UniProt Q16566); assay: Inhibition of Calcium/calmodulin-dependent protein kinase type IV at 100 nM; set-up: scale not given: the % may be the effect or the level left; summary of the method: as §2
[20] = target: TGF-beta receptor type-2 (Homo sapiens, UniProt P37173); assay: Inhibition of TGF-beta type II receptor
[21] = target: RAC-alpha serine/threonine-protein kinase (Homo sapiens, UniProt P31749); assay: Inhibition of Protein kinase B, Akt-1
[22] = target: T1, CDK3/cyclin E (Homo sapiens); assay: Inhibition of Cyclin E-cyclin-dependent kinase 3 at 100 nM; type: protein-complex assay; set-up: scale not given: the % may be the effect or the level left; summary of the method: as §2
[23] = target: MAP kinase-activated protein kinase 2 (Homo sapiens) (UniProt P49137); assay: Inhibition of mitogen-activated protein kinase-activated protein kinase 2 at 100 nM; set-up: scale not given: the % may be the effect or the level left; summary of the method: as §1
[24] = target: T2, Cyclin-dependent kinase 4/cyclin D1 (Homo sapiens, UniProt P11802); assay: Inhibitory activity against Cyclin D1-cyclin-dependent kinase 4 in enzymatic assay by measuring phosphorylation of RbING; type: protein-complex assay
[25] = target: MAP kinase-activated protein kinase 5 (Homo sapiens) (UniProt Q8IW41); assay: Inhibition of Protein kinase PRAK at 100 nM; set-up: scale not given: the % may be the effect or the level left; summary of the method: as §1
[26] = target: Tyrosine-protein kinase CSK (Homo sapiens) (UniProt P41240); assay: Inhibition of Tyrosine-protein kinase CSK at 100 nM; set-up: scale not given: the % may be the effect or the level left; summary of the method: as §1
[27] = target: Dual specificity mitogen-activated protein kinase kinase 1 (Homo sapiens) (UniProt Q02750); assay: Inhibition of Mitogen activated protein kinase kinase kinase 1 at 100 nM; set-up: scale not given: the % may be the effect or the level left
[28] = target: T2, Cyclin-dependent kinase 4/cyclin D1; assay: Inhibitory activity against Cyclin D1-cyclin-dependent kinase 4 in enzymatic assay by measuring phosphorylation of Rb21; type: protein-complex assay
[29] = target: MAP kinase-activated protein kinase 2 (Homo sapiens) (UniProt P49137); assay: Inhibition of mitogen-activated protein kinase-activated protein kinase 2 at 500 nM; set-up: scale not given: the % may be the effect or the level left; summary of the method: as §1
[30] = target: Mitogen-activated protein kinase 10 (Homo sapiens) (UniProt P53779); assay: Inhibition of c-Jun N-terminal kinase 3 at 500 nM; set-up: scale not given: the % may be the effect or the level left; summary of the method: as §1
[31] = target: Casein kinase II (Homo sapiens) (UniProt P67870+P68400+P19784); assay: Inhibition of CK2 kinase at 500 nM; type: protein-complex assay; set-up: scale not given: the % may be the effect or the level left; summary of the method: as §2
[32] = target: Tyrosine-protein kinase ZAP-70 (Homo sapiens) (UniProt P43403); assay: Inhibition of Zeta-chain (TCR) associated protein kinase 70 kDa (ZAP70) at 100 nM; set-up: scale not given: the % may be the effect or the level left; summary of the method: as §1
[33] = target: MAP kinase-activated protein kinase 5 (Homo sapiens) (UniProt Q8IW41); assay: Inhibition of Protein kinase PRAK at 500 nM; set-up: scale not given: the % may be the effect or the level left; summary of the method: as §1
[34] = target: Mitogen-activated protein kinase 8 (Homo sapiens) (UniProt P45983); assay: Inhibition of c-Jun N-terminal kinase 1-alpha 1 at 100 nM; set-up: scale not given: the % may be the effect or the level left; summary of the method: as §1
[35] = system: HCT-116; assay: In vitro antiproliferative activity against human carcinoma cell line HCT116 (colon); type: functional, cell-based
[36] = target: Dual specificity mitogen-activated protein kinase kinase 6 (Homo sapiens) (UniProt P52564); assay: Inhibition of mitogen-activated protein kinase kinase 6 at 100 nM; set-up: scale not given: the % may be the effect or the level left; summary of the method: as §1
[37] = target: Tyrosine-protein kinase Lyn (Homo sapiens) (UniProt P07948); assay: Inhibition of Protein tyrosine kinase Lyn at 100 nM; set-up: scale not given: the % may be the effect or the level left
[38] = target: Inhibitor of nuclear factor kappa-B kinase subunit beta (Homo sapiens) (UniProt O14920); assay: Inhibition of I-kappa-B-kinase beta at 500 nM; set-up: scale not given: the % may be the effect or the level left; summary of the method: as §2
[39] = target: Ribosomal protein S6 kinase alpha-5 (Homo sapiens) (UniProt O75582); assay: Inhibition of MSK-1 kinase at 500 nM; set-up: scale not given: the % may be the effect or the level left; summary of the method: as §2
[40] = target: Cyclin-dependent kinase 4 (Homo sapiens) (UniProt P11802); assay: Inhibition of Rb phosphorylation at the CDK4 specific Ser780 residue (1 fold increase over control) after 24 hr incubation in HCT116 cells; type: functional, cell-based; settings: HCT-116, concentration not given here
[41] = target: Casein kinase I (Homo sapiens) (UniProt Q9HCP0+P78368+P48730+P49674+P48729); assay: Inhibition of CK1 kinase at 500 nM; type: protein assay; set-up: scale not given: the % may be the effect or the level left; summary of the method: as §2
[42] = target: Calcium/calmodulin-dependent protein kinase type IV (Homo sapiens) (UniProt Q16566); assay: Inhibition of Calcium/calmodulin-dependent protein kinase type IV at 500 nM; set-up: scale not given: the % may be the effect or the level left; summary of the method: as §2
[43] = target: Protein kinase C theta type (Homo sapiens) (UniProt Q04759); assay: Inhibition of Protein kinase C theta at 500 nM; set-up: scale not given: the % may be the effect or the level left; summary of the method: as §1
[44] = target: Tyrosine-protein kinase Lyn (Homo sapiens) (UniProt P07948); assay: Inhibition of Protein tyrosine kinase Lyn at 500 nM; set-up: scale not given: the % may be the effect or the level left; summary of the method: as §1

T2 sequence (P11802 whole entry): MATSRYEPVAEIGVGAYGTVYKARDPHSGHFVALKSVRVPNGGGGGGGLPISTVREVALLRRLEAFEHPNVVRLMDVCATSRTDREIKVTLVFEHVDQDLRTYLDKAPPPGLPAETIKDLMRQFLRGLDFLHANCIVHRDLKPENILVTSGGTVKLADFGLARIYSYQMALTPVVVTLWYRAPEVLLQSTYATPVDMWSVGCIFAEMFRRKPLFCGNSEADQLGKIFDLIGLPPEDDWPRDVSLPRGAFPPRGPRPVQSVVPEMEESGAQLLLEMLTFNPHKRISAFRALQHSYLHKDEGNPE
T2 sequence (P24385 whole entry, further chain): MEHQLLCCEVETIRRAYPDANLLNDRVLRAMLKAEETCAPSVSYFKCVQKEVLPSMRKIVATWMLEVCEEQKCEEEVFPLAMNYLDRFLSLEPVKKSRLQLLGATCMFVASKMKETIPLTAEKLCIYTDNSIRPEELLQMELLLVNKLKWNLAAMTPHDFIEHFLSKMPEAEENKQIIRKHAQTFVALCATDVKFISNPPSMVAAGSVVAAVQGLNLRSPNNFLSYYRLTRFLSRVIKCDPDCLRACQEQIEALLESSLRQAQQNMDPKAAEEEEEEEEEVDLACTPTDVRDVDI
Chain of Ribosomal protein S6 kinase alpha-5 (Homo sapiens) (O75582 whole entry, looked up): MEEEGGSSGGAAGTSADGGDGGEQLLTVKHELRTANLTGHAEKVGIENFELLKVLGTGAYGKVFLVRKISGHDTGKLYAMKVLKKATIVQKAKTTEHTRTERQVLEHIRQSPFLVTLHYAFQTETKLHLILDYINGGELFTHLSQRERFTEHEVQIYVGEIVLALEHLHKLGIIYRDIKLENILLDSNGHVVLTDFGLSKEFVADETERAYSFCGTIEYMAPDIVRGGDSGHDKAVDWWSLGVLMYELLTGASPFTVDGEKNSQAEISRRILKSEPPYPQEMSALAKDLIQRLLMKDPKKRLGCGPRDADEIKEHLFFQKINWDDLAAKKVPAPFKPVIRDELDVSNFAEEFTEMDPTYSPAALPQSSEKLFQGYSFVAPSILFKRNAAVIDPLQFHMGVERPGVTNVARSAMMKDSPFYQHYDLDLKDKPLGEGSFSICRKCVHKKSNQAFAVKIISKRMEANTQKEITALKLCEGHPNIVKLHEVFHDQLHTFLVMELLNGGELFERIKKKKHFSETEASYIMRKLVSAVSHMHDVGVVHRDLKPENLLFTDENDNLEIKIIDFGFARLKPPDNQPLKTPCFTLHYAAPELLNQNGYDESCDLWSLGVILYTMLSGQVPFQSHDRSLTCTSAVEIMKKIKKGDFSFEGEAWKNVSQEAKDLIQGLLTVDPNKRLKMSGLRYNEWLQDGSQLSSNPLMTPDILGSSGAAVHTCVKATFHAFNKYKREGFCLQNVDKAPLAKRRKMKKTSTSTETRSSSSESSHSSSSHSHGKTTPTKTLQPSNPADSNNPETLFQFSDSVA
Chain of Mitogen-activated protein kinase 12 (Homo sapiens) (P53778 whole entry): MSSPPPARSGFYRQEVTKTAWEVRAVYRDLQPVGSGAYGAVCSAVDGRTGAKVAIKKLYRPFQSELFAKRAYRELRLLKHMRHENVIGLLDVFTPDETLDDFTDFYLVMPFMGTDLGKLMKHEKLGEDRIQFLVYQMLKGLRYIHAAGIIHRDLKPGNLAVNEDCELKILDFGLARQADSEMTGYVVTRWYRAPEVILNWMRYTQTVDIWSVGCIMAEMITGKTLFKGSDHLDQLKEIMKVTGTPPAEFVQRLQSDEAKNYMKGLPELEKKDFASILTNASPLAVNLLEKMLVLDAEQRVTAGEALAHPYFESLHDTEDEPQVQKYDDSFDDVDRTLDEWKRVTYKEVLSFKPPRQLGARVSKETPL
Chain of MAP kinase-activated protein kinase 5 (Homo sapiens) (Q8IW41 whole entry): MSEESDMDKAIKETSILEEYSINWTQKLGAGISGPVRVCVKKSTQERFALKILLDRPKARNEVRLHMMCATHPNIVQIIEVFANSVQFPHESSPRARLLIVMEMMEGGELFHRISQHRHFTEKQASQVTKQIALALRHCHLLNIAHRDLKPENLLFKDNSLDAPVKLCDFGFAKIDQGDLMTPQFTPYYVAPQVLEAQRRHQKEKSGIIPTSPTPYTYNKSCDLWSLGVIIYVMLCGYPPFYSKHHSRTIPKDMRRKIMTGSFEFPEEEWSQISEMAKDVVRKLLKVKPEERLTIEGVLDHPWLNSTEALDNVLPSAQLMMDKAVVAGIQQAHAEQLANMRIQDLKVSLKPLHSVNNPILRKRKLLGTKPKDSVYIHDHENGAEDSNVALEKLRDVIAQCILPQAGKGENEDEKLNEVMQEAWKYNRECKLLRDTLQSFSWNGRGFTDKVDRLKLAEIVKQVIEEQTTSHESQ
Chain of Calcium/calmodulin-dependent protein kinase type IV (Homo sapiens) (Q16566 whole entry): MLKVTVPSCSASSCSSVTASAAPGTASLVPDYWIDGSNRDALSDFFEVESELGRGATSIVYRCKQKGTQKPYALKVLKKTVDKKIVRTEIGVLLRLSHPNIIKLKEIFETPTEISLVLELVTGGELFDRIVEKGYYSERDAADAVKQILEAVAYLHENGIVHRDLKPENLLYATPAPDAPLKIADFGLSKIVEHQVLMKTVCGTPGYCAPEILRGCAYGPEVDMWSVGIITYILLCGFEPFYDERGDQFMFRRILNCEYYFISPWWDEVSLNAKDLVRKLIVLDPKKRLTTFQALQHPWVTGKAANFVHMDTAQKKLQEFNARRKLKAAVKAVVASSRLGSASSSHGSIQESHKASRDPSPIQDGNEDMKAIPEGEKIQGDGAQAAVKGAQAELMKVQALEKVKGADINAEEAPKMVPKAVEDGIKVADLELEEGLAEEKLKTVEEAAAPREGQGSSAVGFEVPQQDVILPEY
T1 sequence (O96020 whole entry, looked up): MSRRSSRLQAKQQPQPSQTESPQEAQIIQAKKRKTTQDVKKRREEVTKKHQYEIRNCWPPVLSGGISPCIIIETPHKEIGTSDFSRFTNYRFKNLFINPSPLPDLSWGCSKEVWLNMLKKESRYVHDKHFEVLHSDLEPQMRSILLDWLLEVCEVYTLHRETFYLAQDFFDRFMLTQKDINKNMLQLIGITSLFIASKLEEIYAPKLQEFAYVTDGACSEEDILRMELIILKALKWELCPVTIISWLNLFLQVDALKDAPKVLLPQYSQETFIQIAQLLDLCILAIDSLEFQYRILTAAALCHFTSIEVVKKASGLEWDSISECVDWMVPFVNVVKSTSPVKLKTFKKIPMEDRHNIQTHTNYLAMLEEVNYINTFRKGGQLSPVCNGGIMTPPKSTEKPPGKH
T1 sequence (P24864 whole entry, looked up): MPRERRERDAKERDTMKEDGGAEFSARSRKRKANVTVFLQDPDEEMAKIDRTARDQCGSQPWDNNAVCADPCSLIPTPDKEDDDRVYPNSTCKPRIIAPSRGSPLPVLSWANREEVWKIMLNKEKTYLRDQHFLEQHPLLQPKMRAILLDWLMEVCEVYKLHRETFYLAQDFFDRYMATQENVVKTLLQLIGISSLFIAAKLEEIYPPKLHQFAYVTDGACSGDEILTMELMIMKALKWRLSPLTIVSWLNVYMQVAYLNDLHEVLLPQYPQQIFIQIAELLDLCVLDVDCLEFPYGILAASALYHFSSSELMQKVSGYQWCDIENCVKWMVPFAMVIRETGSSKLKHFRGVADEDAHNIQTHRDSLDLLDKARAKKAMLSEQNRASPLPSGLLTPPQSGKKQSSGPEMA
T1 sequence (Q00526 whole entry, looked up): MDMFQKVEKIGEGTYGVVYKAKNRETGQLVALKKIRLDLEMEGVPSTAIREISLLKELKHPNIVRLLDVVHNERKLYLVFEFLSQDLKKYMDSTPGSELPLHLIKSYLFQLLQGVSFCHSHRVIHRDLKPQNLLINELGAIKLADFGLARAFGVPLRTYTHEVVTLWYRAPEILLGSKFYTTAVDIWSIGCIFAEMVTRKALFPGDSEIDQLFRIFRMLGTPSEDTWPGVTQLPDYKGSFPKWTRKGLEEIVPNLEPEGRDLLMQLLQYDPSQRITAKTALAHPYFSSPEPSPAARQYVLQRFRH
Chain of Proto-oncogene tyrosine-protein kinase Src (Homo sapiens) (P12931 2-536 limits assumed): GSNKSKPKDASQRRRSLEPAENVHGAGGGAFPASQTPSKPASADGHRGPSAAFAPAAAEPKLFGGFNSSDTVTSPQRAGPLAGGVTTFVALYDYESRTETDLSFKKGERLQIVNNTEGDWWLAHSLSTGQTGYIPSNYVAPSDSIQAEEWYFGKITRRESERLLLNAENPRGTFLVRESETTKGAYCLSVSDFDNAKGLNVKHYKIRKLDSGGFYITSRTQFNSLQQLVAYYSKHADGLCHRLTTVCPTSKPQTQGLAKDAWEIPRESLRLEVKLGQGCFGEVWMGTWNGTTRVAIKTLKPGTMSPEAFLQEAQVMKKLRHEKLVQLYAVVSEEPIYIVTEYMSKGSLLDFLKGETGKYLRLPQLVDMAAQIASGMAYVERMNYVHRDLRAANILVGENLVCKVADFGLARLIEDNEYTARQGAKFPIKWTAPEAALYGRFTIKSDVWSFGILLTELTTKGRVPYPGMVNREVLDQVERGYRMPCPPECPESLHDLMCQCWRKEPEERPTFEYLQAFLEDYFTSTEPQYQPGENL
Chain of 3-phosphoinositide-dependent protein kinase 1 (Homo sapiens) (O15530 whole entry): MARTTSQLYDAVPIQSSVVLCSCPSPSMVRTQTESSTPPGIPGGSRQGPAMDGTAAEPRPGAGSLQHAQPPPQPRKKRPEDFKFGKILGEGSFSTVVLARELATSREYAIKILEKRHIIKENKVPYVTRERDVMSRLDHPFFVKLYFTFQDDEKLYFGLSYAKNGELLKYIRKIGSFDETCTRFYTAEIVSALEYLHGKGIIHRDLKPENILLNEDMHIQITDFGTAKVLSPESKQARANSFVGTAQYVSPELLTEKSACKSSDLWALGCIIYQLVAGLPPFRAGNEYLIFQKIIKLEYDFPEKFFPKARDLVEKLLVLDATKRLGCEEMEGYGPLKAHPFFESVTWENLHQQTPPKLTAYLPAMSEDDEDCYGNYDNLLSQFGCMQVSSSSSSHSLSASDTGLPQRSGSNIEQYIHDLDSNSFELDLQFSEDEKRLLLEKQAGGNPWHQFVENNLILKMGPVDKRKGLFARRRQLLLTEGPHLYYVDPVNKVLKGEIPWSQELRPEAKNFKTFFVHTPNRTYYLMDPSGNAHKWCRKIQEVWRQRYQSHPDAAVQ
Chain of Cyclin-dependent kinase 4 (Homo sapiens) (P11802 whole entry): as the sequence (P11802 whole entry) above

- Control [1]: 70%
- Control [2]: 93%
- Control [3]: 109%
- Control [4]: 98%
- Control [5]: 90%
- Control [6]: 104%
- Control [7]: 65%
- Control [8]: 63%
- Control [9]: 107%
- IC50 [10]: 2.93 µM
- Control [11]: 120%
- Control [12]: 100%
- Control [13]: 95%
- Control [14]: 68%
- Control [15]: 92%
- Control [16]: 84%
- Control [17]: 91%
- Control [18]: 92%
- Control [19]: 108%
- IC50 [20]: > 20 µM
- IC50 [21]: 5.48 µM
- Control [22]: 89%
- Control [23]: 94%
- IC50 [24]: 0.049 µM
- Control [25]: 86%
- Control [26]: 104%
- Control [27]: 95%
- IC50 [28]: 0.019 µM
- Control [29]: 104%
- Control [30]: 97%
- Control [31]: 94%
- Control [32]: 134%
- Control [33]: 50%
- Control [34]: 99%
- IC50 [35]: 1.05 µM
- Control [36]: 100%
- Control [37]: 78%
- Control [38]: 106%
- Control [39]: 90%
- inhibition [40]: 45%
- Control [41]: 89%
- Control [42]: 102%
- Control [43]: 58%
- Control [44]: 18%
Structure (SMILES): Cn1ccc2ccc3c4[nH]c5c(CCCN[C@H]6CC[C@H](O)CC6)cccc5c4c4c(c3c21)C(=O)NC4=O
